Experimental data from ChEMBL document CHEMBL4038350 (J Med Chem, 2017).
Non-standard residues stand in square brackets, D forms with d. Residues, ends and D or L forms follow the SMILES beside them.

How the values were obtained:
Format in all cases: functional, cell-based
[1] = target: Melanocortin receptor 5 (Mus musculus) (UniProt P41149); experiment: Inverse agonist activity at mouse melanocortin receptor 5 expressed in HEK293 cells assessed as decrease in cAMP accumulation at 130 nM after 2 hrs by AlphaScreen assay relative to control; set-up: scale not given: the % may be the effect or the level left
Outline: (§1)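 In mouse MC5R-HEK293 cells, cAMP was measured by AlphaScreen after 2 h peptide exposure (10−4 to 10−13 M) at room temperature. Each replicate was normalized to its signal at 10−10 M. For sigmoidal curves, percent inverse agonism was the change from basal to the high-concentration plateau. Apparent potency was taken as the curve inflection point. Three independent experiments were run.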

[2] = target: Melanocyte-stimulating hormone receptor (Mus musculus) (UniProt Q01727); experiment: Agonist activity at mouse melanocortin receptor 1 expressed in HEK293 cells assessed as increase in cAMP accumulation at 100 uM after 2 hrs by AlphaScreen assay relative to control
Outline: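 Cyclic peptides were dissolved in DMSO. Receptor-expressing HEK293 cells in IBMX-containing stimulation buffer (pH 7.4) were stimulated for 2 h at room temperature. cAMP was then detected by competitive AlphaScreen after a 2 h lysis/bead step. […] Values come from at least three independent experiments.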

[3] = target: Melanocyte-stimulating hormone receptor (Mus musculus) (UniProt Q01727); experiment: Partial agonist activity at mouse melanocortin receptor 1 expressed in HEK293 cells assessed as increase in cAMP accumulation after 2 hrs by AlphaScreen assay relative to NDP
Outline: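 Mouse MC1R stably expressed in HEK293 cells, stimulated for 2 hr at room temperature in the dark. Peptide at 10−4 to 10−13 M in HBSS/HEPES buffer with 0.5 mM IBMX and 0.1% BSA, pH 7.4; forskolin 10−4 M. AlphaScreen cAMP detection after lysis and a further 2 hr. Signal normalized to maximal NDP-MSH response.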

Melanocortin receptor 3 [4] = target: T1, Melanocortin receptor 3 (Mus musculus, UniProt P33033); experiment: Agonist activity at mouse melanocortin receptor 3 expressed in HEK293 cells assessed as increase in cAMP accumulation after 2 hrs by AlphaScreen assay
Melanocortin receptor 5 = Melanocortin receptor 5 (Mus musculus, UniProt P41149); experiment: Agonist activity at mouse melanocortin receptor 5 expressed in HEK293 cells assessed as increase in cAMP accumulation after 2 hrs by AlphaScreen assay
Outline: (§2)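 Donor beads and biotin-cAMP in lysis buffer followed for 2 h. The AlphaScreen signal was read. EC50 came from nonlinear least-squares fits, duplicates, at least three independent experiments.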

[5] = target: Melanocyte-stimulating hormone receptor (Mus musculus, UniProt Q01727); experiment: Agonist activity at mouse melanocortin receptor 1 expressed in HEK293 cells assessed as increase in cAMP accumulation after 2 hrs by AlphaScreen assay; outline: as §2
Melanocortin receptor 4 [6] = target: T2, Melanocortin receptor 4 (Mus musculus, UniProt P56450); experiment: Antagonist activity at mouse melanocortin receptor 4 expressed in HEK293 cells assessed as inhibition of NDP-MSH-induced cAMP accumulation after 2 hrs by AlphaScreen assay; conditions: read-out: pA2 (converted)
Melanocortin receptor 3 [7] = target: T1, Melanocortin receptor 3; experiment: Antagonist activity at mouse melanocortin receptor 3 expressed in HEK293 cells assessed as inhibition of NDP-MSH-induced cAMP accumulation after 2 hrs by AlphaScreen assay; conditions: read-out: pA2 (converted)
Melanocortin receptor 4 [8] = target: T2, Melanocortin receptor 4; experiment: Agonist activity at mouse melanocortin receptor 4 expressed in HEK293 cells assessed as increase in cAMP accumulation after 2 hrs by AlphaScreen assay
[9] = target: Melanocortin receptor 5 (Mus musculus) (UniProt P41149); experiment: Inverse agonist activity at mouse melanocortin receptor 5 expressed in HEK293 cells assessed as decrease in cAMP accumulation at 250 nM after 2 hrs by AlphaScreen assay relative to control; set-up: scale not given: the % may be the effect or the level left; outline: as §1
[10] = target: Melanocortin receptor 5 (Mus musculus) (UniProt P41149); experiment: Inverse agonist activity at mouse melanocortin receptor 5 expressed in HEK293 cells assessed as decrease in cAMP accumulation at 50 nM after 2 hrs by AlphaScreen assay relative to control; set-up: scale not given: the % may be the effect or the level left; outline: as §1
[11] = target: Melanocortin receptor 5 (Mus musculus) (UniProt P41149); experiment: Inverse agonist activity at mouse melanocortin receptor 5 expressed in HEK293 cells assessed as decrease in cAMP accumulation at 160 nM after 2 hrs by AlphaScreen assay relative to control; set-up: scale not given: the % may be the effect or the level left; outline: as §1
[12] = target: Melanocortin receptor 5 (Mus musculus) (UniProt P41149); experiment: Inverse agonist activity at mouse melanocortin receptor 5 expressed in HEK293 cells assessed as decrease in cAMP accumulation at 140 nM after 2 hrs by AlphaScreen assay relative to control; set-up: scale not given: the % may be the effect or the level left; outline: as §1
[13] = target: Melanocortin receptor 5 (Mus musculus) (UniProt P41149); experiment: Inverse agonist activity at mouse melanocortin receptor 5 expressed in HEK293 cells assessed as decrease in cAMP accumulation at 60 nM after 2 hrs by AlphaScreen assay relative to control; set-up: scale not given: the % may be the effect or the level left; outline: as §1

T2 sequence (P56450 whole entry): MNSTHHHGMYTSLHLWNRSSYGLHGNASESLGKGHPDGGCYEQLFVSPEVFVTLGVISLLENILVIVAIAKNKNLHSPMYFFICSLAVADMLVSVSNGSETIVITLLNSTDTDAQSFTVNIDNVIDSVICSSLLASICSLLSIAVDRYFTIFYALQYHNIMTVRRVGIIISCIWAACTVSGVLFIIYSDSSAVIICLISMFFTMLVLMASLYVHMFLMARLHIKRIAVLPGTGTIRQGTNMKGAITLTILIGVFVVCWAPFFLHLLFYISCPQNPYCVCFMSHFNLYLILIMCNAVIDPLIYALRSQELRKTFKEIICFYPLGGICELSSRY
Chain of Melanocyte-stimulating hormone receptor (Q01727 whole entry): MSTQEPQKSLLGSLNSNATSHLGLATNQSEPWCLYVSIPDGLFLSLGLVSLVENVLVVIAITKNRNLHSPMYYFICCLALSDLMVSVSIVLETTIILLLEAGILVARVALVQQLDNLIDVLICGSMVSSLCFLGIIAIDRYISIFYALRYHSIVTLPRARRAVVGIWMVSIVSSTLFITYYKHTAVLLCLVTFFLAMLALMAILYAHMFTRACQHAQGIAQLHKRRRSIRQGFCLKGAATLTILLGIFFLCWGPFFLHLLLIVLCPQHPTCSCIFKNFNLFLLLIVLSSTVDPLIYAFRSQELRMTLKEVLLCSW
Chain of Melanocyte-stimulating hormone receptor (Mus musculus) (Q01727 whole entry, looked up): as the sequence (Q01727 whole entry) above
Chain of Melanocortin receptor 5 (Mus musculus) (P41149 whole entry): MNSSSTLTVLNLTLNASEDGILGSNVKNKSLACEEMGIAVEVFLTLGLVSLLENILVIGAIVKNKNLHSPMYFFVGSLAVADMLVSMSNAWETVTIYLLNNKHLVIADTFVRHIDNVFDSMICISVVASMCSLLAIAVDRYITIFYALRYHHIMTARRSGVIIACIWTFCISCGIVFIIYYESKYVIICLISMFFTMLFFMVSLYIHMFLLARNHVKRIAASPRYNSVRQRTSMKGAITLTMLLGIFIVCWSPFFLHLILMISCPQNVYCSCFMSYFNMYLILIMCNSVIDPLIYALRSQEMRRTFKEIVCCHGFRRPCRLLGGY
T1 sequence (P33033 whole entry): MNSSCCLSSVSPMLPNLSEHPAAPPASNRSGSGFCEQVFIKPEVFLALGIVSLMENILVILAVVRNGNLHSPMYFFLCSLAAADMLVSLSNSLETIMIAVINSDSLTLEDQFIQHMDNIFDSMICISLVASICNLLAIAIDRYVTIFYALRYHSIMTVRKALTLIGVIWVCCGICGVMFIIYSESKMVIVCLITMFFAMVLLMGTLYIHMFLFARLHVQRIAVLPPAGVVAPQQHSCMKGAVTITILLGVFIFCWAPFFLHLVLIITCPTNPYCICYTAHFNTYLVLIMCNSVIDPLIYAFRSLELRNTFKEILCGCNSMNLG
Chain of Melanocortin receptor 5 (P41149 whole entry): as the sequence (P41149 whole entry) above

C[C@@H]1NC(=O)[C@H](CC(N)=O)NC(=O)[C@H](Cc2ccccc2)NC(=O)[C@H](Cc2ccccc2)NC(=O)[C@H](CCCNC(=N)N)NC(=O)[C@@H]2CCCN2C(=O)[C@H]2CCCN2C(=O)[C@H](Cc2ccccc2)NC1=O
Activity [1]: 10%
Activity [2]: 25%

N=C(N)NCCC[C@@H]1NC(=O)[C@@H]2CCCN2C(=O)[C@H]2CCCN2C(=O)[C@H](Cc2ccccc2)NC(=O)[C@H](Cc2c[nH]cn2)NC(=O)[C@H](CC(N)=O)NC(=O)[C@H](Cc2ccccc2)NC(=O)[C@H](Cc2ccccc2)NC1=O (cyclo(RFFNHF[dP]P))
Activity [3]: 40%
EC50 (Melanocortin receptor 3 [4]): > 100 µM
EC50 (Melanocortin receptor 5): > 100 µM
EC50 [5]: 2.6 µM
Kb (Melanocortin receptor 4 [6]): 0.851 µM
Kb (Melanocortin receptor 3 [7]): > 3.16 µM
EC50 (Melanocortin receptor 4 [8]): > 100 µM

C[C@@H]1NC(=O)[C@H](C)NC(=O)[C@H](Cc2ccccc2)NC(=O)[C@H](Cc2ccccc2)NC(=O)[C@H](CCCNC(=N)N)NC(=O)[C@@H]2CCCN2C(=O)[C@H]2CCCN2C(=O)[C@H](Cc2ccccc2)NC1=O
EC50 (Melanocortin receptor 3 [4]): > 100 µM
Activity [9]: 20%
EC50 [5]: > 100 µM
Kb (Melanocortin receptor 4 [6]): 0.0479 µM
Kb (Melanocortin receptor 3 [7]): > 3.16 µM
EC50 (Melanocortin receptor 4 [8]): > 100 µM

C[C@@H]1NC(=O)[C@H]([C@@H](C)O)NC(=O)[C@H](Cc2ccccc2)NC(=O)[C@H](Cc2ccccc2)NC(=O)[C@H](CCCNC(=N)N)NC(=O)[C@@H]2CCCN2C(=O)[C@H]2CCCN2C(=O)[C@H](Cc2ccccc2)NC1=O (cyclo(RFFTAF[dP]P))
EC50 (Melanocortin receptor 3 [4]): > 100 µM
EC50 [5]: > 100 µM
Kb (Melanocortin receptor 4 [6]): 0.0174 µM
Kb (Melanocortin receptor 3 [7]): 0.398 µM
EC50 (Melanocortin receptor 4 [8]): > 100 µM
Activity [10]: 20%

CCC1NC(=O)[C@H](Cc2ccccc2)NC(=O)[C@H](Cc2ccccc2)NC(=O)[C@H](CCCNC(=N)N)NC(=O)[C@@H]2CCCN2C(=O)[C@H]2CCCN2C(=O)[C@H](Cc2ccccc2)NC(=O)[C@H](C)NC1=O (some centres undefined)
EC50 (Melanocortin receptor 3 [4]): > 100 µM
Kb (Melanocortin receptor 3 [7]): > 3.16 µM
Activity [11]: 20%

C[C@@H]1NC(=O)[C@H](CO)NC(=O)[C@H](Cc2ccccc2)NC(=O)[C@H](Cc2ccccc2)NC(=O)[C@H](CCCNC(=N)N)NC(=O)[C@@H]2CCCN2C(=O)[C@H]2CCCN2C(=O)[C@H](Cc2ccccc2)NC1=O
EC50 (Melanocortin receptor 3 [4]): > 100 µM
EC50 [5]: > 100 µM
Kb (Melanocortin receptor 4 [6]): 0.02 µM
Kb (Melanocortin receptor 3 [7]): 1.26 µM
Activity [12]: 25%
EC50 (Melanocortin receptor 4 [8]): > 100 µM

C[C@@H]1NC(=O)[C@H](CN)NC(=O)[C@H](Cc2ccccc2)NC(=O)[C@H](Cc2ccccc2)NC(=O)[C@H](CCCNC(=N)N)NC(=O)[C@@H]2CCCN2C(=O)[C@H]2CCCN2C(=O)[C@H](Cc2ccccc2)NC1=O
EC50 (Melanocortin receptor 3 [4]): > 100 µM
Activity [2]: 30%
Activity [13]: 15%
Kb (Melanocortin receptor 3 [7]): 0.302 µM
